Series [1] concerns peritoneal MΦs (PMΦs). The series is described as follows: MΦ activation assay: LPS/IFN-γ–induced inflammatory cytokine expression. To be noted: for Antiinflammatory activity in the MΦ activation assay (in words): PMΦs, peptides 0.1 pM–100 nM, LPS/IFN-γ 15 h. In kind it is cell-based, mouse (C57BL/6).
For the next series, the system named is mice. To be noted: cited from earlier work.
The subject of another series is C57Bl6/J mice. The series is described as follows: Zymosan-induced peritonitis. The following applies: for Protection in vivo as judged by neutrophil and monocyte levels (in words): same dose and time as C15 (0.32 ng/kg i.p. 1 h before zymosan), 4 h. It counts as in vivo, mouse. An outline of the steps: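 C57BL6/J mice received test peptide i.p. (8 pg/mouse, ∼0.32 ng/kg, in 500 μl) or PBS, either 1 h before or 2 h after 10 μg zymosan A i.p. Peritoneal lavage with PBS-3 mM EDTA was done at 2–48 h. Cells were counted, Fc-blocked, stained for 7/4 and Ly-6G, and typed by FACS: neutrophils 7/4high Ly-6Ghigh, monocytes 7/4high Ly-6Glow. Six to eight mice per treatment.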

For series [2], the system named is ChemR23−/− PMΦs. The series is described as follows: MΦ activation assay in MΦs from ChemR23−/− mice. It counts as cell-based, mouse. The following applies: 0.1–1 pM, 1 h pretreatment, LPS/IFN-γ 15 h; ELISA. (ELISA stands for enzyme-linked immunosorbent assay.)
The subject of series [3] is ChemR23−/− PMΦs. The series is described as follows: MΦ chemotaxis assay with ChemR23 KO MΦs. It counts as cell-based, mouse. The following applies: MΦs from ChemR23−/− mice, 4 h migration.
In series [4] the test system is peritoneal MΦs (PMΦs). The series is described as follows: MΦ chemotaxis assay. It counts as cell-based, mouse. To be noted: 25 ng/ml, positive control, 4 h; mean ± SEM, n = 4 independent experiments. Summed up: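 Bio-Gel-elicited peritoneal MΦs (4 × 10^5) from wild-type or ChemR23−/− mice were placed on 8-μm-pore membranes in RPMI/25 mM Hepes/0.1% BSA. They migrated 4 h toward test peptide, 25 ng/ml RANTES (positive control) or serum-free medium. For Gαi blockade, cells were pretreated 30 min with 200 ng/ml PTX. Migrated nuclei were formalin-fixed, DAPI-stained and imaged, with ≥3 replicate wells per treatment. Migration index = treatment threshold area ÷ serum-free area; n = 4 experiments.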

For series [5], the system named is Bio-Gel–elicited peritoneal cells from ChemR23 KO mice. The series is described as follows: Calcium flux in ChemR23 KO cells. To be noted: Fura-PE3/AM. It counts as cell-based, mouse. (Calcium assays in cells follow changes in intracellular calcium, usually with a dye or a luminescent sensor.)
Series [6] relates to wild-type Bio-Gel–elicited peritoneal cells. The series is described as follows: Calcium flux in wild-type cells. In kind it is cell-based, mouse. To be noted: Fura-PE3/AM. Summed up: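 Cells from mice 4 d after Bio-Gel elicitation were suspended at 10^7 cells/ml in HBSS with CaCl2/MgCl, 0.5% BSA and 10 mM Hepes. They were loaded with 2 μM Fura-PE3/AM for 45 min at room temperature, then washed twice. 3 × 10^6 cells were added to prewarmed 37°C buffer in a cuvette. After at least 60 s, fluorescence was recorded at excitation 340/380 nm and emission 510 nm.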

The test system of a further series is MΦs. The series is described as follows: Cell viability, MTS assay. It counts as cell-based, mouse. The following applies: MTS assay (Promega). A general note: Tetrazolium dyes change colour on reduction, which living cells bring about.
[7] abbreviates: 0.32 ng/kg i.p. 1 h before zymosan, lavage fluid at 4 h.
Setting [8] is: time course, 8 pg/mouse i.p. 1 h before zymosan, 4 h after zymosan, FACS.
Where [9] appears, read: classically activated PMΦs, quantitative RT-PCR normalized to HPRT.

Turning to KPECTIKPNGRRRKCLACIK [M20], in the series on peritoneal MΦs (PMΦs) [1], the “Antiinflammatory activity in the MΦ activation assay (in words)” value (shortened to “Antiinflammatory activity”) is given as “devoid of antiinflammatory activity”.

Consider `CC[C@@H](O)/C=C/C=C\C[C@@H](O)/C=C/C=C/C=C\[C@@H](O)CCCC(=O)O` [RvE1, resolvin E1], for which the “Reduction of PMN numbers in peritoneal exudates” value in the series with mice (300 ng/mouse i.p. (12 μg/kg)) is given as “up to 25%”.

In the case of `C[C@@H]1C[C@H]2[C@@H]3CCC4=CC(=O)C=C[C@]4(C)[C@@]3(F)[C@@H](O)C[C@]2(C)[C@@]1(O)C(=O)CO` [dexamethasone], the “Suppression of monocyte and neutrophil influx” value in the series with mice (30 μg/mouse (1.2 mg/kg)) was 50%.

For AGEDPHGYALPGQAA [C15-M], the “Protection in vivo as judged by neutrophil and monocyte levels (in words)” value in the series on C57Bl6/J mice is on record as “not protective”. The “Antiinflammatory activity” value in the series with peritoneal MΦs (PMΦs) [1] is reported as “devoid of antiinflammatory activity”.

Consider AGEDPHGYFLPGQFA [C15], for which the “Effect at 4 pg/mouse (in words)” value in the series on C57Bl6/J mice (4 pg/mouse (∼0.16 ng/kg) i.p., 4 h after zymosan) is “significant antiinflammatory effects”. Further, the “Decrease in monocyte recruitment, C15 post-zymosan” value in the series on C57Bl6/J mice (8 pg i.p. 2 h after zymosan, 4 h after zymosan) was determined as 42%. The “Peritoneal monocyte levels, C15 post-zymosan” value in the series on C57Bl6/J mice (8 pg i.p. 2 h after zymosan, lavage 4 h after zymosan, zymosan alone 0.69 × 10^6) is 0.42 × 10^6 cells. For the same molecule, the “Peritoneal neutrophil numbers, C15 post-zymosan” value in the series with C57Bl6/J mice (8 pg i.p. 2 h after zymosan, lavage 4 h after zymosan, zymosan alone 1.9 × 10^6) is 0.83 × 10^6 cells. Further, in the series with C57Bl6/J mice (setting [7]), the “Reduction of peritoneal IL-1β expression” value worked out at 67%, the “Reduction of peritoneal IL-6 expression” value was found to be 67%, the “Reduction of peritoneal JE expression” value is 59% and the “Reduction of peritoneal KC expression” value is on record as 38%. Besides, the “Reduction of peritoneal TNF-α expression” value in the series on C57Bl6/J mice (setting [7]) is 51%. For the same molecule, the “Rate of monocyte influx” value in the series with C57Bl6/J mice (2–4 h after zymosan, 8 pg/mouse i.p. pretreatment, zymosan alone 0.51 × 10^6) was 0.18 × 10^6 cells/h. For the same molecule, the “Magnitude of peak neutrophilia relative to zymosan-challenged mice” value in the series on C57Bl6/J mice (time course, 8 pg/mouse i.p. 1 h before zymosan) was about 50%. In the series with C57Bl6/J mice (time course, 8 pg/mouse i.p. 1 h before zymosan, 2 h after zymosan, FACS), the “Suppression of neutrophil infiltration, 2 h” value is given as 50%. Further, in the series on C57Bl6/J mice (setting [8]), the “Suppression of monocyte levels, 4 h” value is 63% and the “Suppression of neutrophil infiltration, 4 h” value is listed as 66%. Also, in the series with C57Bl6/J mice (time course, 8 pg/mouse i.p. 1 h before zymosan, 8 h after zymosan, FACS), the “Suppression of monocyte levels, 8 h” value was determined as 61%. Further, the “Suppression of neutrophil infiltration, 24 h” value with C57Bl6/J mice (time course, 8 pg/mouse i.p. 1 h before zymosan, 24 h after zymosan, FACS) is 50%. In the series on C57Bl6/J mice (time course, 8 pg/mouse i.p. 1 h before zymosan, 48 h after zymosan, FACS), the “Suppression of monocyte levels, 48 h” value stood at 64%. Moreover, in the series with C57Bl6/J mice (time course, 8 pg/mouse i.p. 1 h before zymosan, zymosan alone 1.25 × 10^6), the “Peak peritoneal neutrophil number” value is 0.62 × 10^6 cells. In addition, the “Suppression of proinflammatory mediator production by ChemR23 KO MΦs (in words)” value in the series on ChemR23−/− PMΦs [2] is recorded as “unable to suppress”. In the series on ChemR23−/− PMΦs [3], the “Chemotactic effect in ChemR23 KO MΦs (in words)” value (shortened to “Chemotactic effect”) was “completely ablated”.

As for GLFHDQAGPPAGYEF [C15-S], in the series with C57Bl6/J mice, the “Protection in vivo as judged by neutrophil and monocyte levels (in words)” value is “not protective”. Besides, in the series with peritoneal MΦs (PMΦs) [1], the “Antiinflammatory activity” value is listed as “devoid of antiinflammatory activity”.

As for ELSETQRRSLQVALEEFHK [N19], in the series on peritoneal MΦs (PMΦs) [1], the “Antiinflammatory activity” value is recorded as “devoid of antiinflammatory activity”.

Regarding RALRTK [C6], the “Antiinflammatory activity” value with peritoneal MΦs (PMΦs) [1] is “no detectable antiinflammatory activity”.

As for FSRALRTK [C8], the “Antiinflammatory activity” value with peritoneal MΦs (PMΦs) [1] was “no detectable antiinflammatory activity”.

With fMLP [reference compound], the “Chemotactic effect” value with ChemR23−/− PMΦs [3] is listed as “unaffected”.

For PHGYFLPGQFA [C11], the “Antiinflammatory activity” value in the series on peritoneal MΦs (PMΦs) [1] was “devoid of antiinflammatory activity”.

B1: RANTES: CC chemokine, positive control in chemotaxis (25 ng/ml; 3 nM) (protein, UniProt P13501 24-91, looked up)
C-C motif chemokine 5: SPYSSDTTPCCFAYIARPLPRAHIKEYFYTSGKCSNPAVVFVTRKNRQVCANPEKKWVREYINSLEMS
B1 came in with a Migration index with peritoneal MΦs (PMΦs) [4] of 6 ± 0.59. Further, in the series with ChemR23−/− PMΦs [3], the “Chemotactic effect” value was “unaffected”.

B2: Chemerin: recombinant murine chemerin (R&D Systems), chemotactic protein that binds ChemR23 (protein, UniProt Q9DD06 21-156, looked up)
Retinoic acid receptor …: EPELSETQRRSLQVALEEFHKHPPVQLAFQEIGVDRAEEVLFSAGTFVRLEFKLQQTNCPKKDWKKPECTIKPNGRRRKCLACIKMDPKGKILGRIVHCPILKQGPQDPQELQCIKIAQAGEDPHGYFLPGQFAFS
B2: the “Calcium flux (in words)” value is recorded as “failed to do so” in series [5] and “induce calcium flux” in [6]. For the same molecule, in the series on MΦs, the “Effect on cell viability (in words)” value was “not found to affect cell viability adversely”. Also, the “Induction of IL-10 mRNA expression” value with peritoneal MΦs (PMΦs) [1] (setting [9]) is on record as 10 fold. In addition, in the series on peritoneal MΦs (PMΦs) [1] (setting [9]), the “Induction of TGF-β mRNA expression” value was “twofold”. In the series on ChemR23−/− PMΦs [3], the “Chemotactic effect” value was “completely ablated”.

The values above are taken from publication PMC2292217 (The Journal of Experimental Medicine, 2008).
